# Compound activity deposited in PubChem by Sanford-Burnham Center for Chemical Genomics.
# DNMT1 inh: DNMT1 (human) enzyme inhibition; DNMT1 molecular beacon, Hinp1I cleavage, fluorescence; hit rate 0.83% among 360,000; inhibition (reported as % activation of signal), % at 10 µM; AID 588458; P26358; in the data active = inhibition above about 50%
# Target sequence (P26358 504-1616 limits assumed): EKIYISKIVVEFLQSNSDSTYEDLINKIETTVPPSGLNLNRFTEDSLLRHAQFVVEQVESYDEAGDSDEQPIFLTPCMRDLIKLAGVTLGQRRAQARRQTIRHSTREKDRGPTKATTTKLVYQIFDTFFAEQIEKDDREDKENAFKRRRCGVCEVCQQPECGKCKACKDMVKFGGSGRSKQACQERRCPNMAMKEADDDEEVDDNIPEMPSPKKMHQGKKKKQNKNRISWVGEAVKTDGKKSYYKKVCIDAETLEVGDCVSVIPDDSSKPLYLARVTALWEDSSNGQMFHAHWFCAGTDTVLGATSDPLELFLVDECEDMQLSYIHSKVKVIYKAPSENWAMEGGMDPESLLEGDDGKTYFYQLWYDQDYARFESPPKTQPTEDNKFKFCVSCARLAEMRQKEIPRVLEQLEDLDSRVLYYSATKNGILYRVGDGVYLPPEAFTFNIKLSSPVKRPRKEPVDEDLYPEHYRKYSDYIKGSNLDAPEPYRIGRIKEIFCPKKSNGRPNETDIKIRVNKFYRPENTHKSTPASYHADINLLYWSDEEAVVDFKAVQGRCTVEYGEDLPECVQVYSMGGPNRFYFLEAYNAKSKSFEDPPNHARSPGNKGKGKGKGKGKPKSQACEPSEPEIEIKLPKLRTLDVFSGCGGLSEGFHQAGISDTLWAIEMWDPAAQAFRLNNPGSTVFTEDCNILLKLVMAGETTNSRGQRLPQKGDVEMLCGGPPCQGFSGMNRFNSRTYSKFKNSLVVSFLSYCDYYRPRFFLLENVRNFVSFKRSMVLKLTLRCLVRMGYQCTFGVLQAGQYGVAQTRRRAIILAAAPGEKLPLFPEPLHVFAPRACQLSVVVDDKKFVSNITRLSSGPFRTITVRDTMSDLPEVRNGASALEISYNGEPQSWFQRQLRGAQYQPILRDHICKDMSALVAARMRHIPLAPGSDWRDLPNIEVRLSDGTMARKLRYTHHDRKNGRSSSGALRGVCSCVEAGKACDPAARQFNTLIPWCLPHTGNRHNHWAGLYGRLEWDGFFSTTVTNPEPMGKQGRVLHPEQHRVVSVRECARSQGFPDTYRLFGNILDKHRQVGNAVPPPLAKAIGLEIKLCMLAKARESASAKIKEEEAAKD
# SUMO1-SIM PPI: modulators of human SUMO1-mediated protein-protein interactions; SUMO1 binding to a labelled peptide, TR-FRET, 1 h; hit rate 0.33% among 360,000; inhibition, % at 20 µM; AID 602429; P63165; in the data active = inhibition above about 37%
# Scp-1 inhibitor: inhibitors of human Scp-1 phosphatase. Recombinant Scp1, phosphopeptide, malachite green phosphate absorbance. hit rate 0.88% among 340,000. Q9GZU7. inhibition, % at 20 µM;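 active = inhibition above about 50% at 20 µM, limit read from the data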;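 also: plate controls were DMSO wells with enzyme for no effect and wells lacking enzyme for full effect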
#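 System: truncated SCP-1 phosphatase (76-261aa); medium: Tris acetate buffer pH 5.5 with MgCl2 and Tween-20; incubation: 45 min room-temperature reaction, 5 min colour, 30 min stabiliser; compound: single 20 µM dose, 1% DMSO; reagent: Phosphorylated 17-residue peptide substrate; read-out: % inhibition at 20 µM; technique: colorimetric free-phosphate detection, absorbance 630 nm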
# LMPTP block: blocks human LMPTP phosphatase | P24666 | recombinant LMPTP-A, OMFP fluorogenic substrate, fluorescence intensity | inhibition, % at 20 µM | hit rate 0.22% among 360,000 | AID 651560;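 active = compounds that cut the enzyme signal by at least half of the control window in the single-dose screen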;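 also: plate controls were DMSO wells with enzyme plus substrate for no effect and substrate without enzyme for full effect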
#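 Test system: LMPTP-A phosphatase enzyme; input: 0.625 nM LMPTP-A final; reagent: OMFP substrate, 400 µM final; compound dosing: 20 µM single dose, 3% DMSO; incubation: 50 min dark incubation at room temperature; measured by: endpoint fluorescence intensity from OMFP dephosphorylation; measure: % inhibition relative to no-enzyme and uninhibited control wells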
# STEP block: inhibitors of human striatal-enriched phosphatase STEP; P54829; recombinant STEP, OMFP fluorogenic substrate, fluorescence; inhibition, % at 20 µM; hit rate 0.25% among 360,000;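 active = inhibition at 20 µM, scaled per plate between control wells, above about 37%, limit read from the data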;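 also: 0% = DMSO with enzyme and substrate and 100% = substrate only without enzyme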
#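 System: STEP (striatal-enriched tyrosine phosphatase) enzyme, cell-free; medium: Bis-Tris pH 6.0 buffer with DTT, detergent; dosing: 20 µM, 1% DMSO; times: reaction 20 min, ambient temperature; detection: fluorescence, 480/540 nm; read-out basis: normalized % inhibition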
# NadD inh: inhibitors of Staphylococcus aureus NadD; purified NadD enzyme, colorimetric absorbance read-out; inhibition, % at 20 µM; hit rate 0.78% among 360,000; in the data active = inhibition above about 26%
# DNMT1 interf DR: shows spectral interference in the DNMT1 beacon assay; shares compounds with DNMT1 inh; molecular beacon fluorescence, spectral interference counter-screen; IC50, µM; 200 tested, under 10 active; AID 602382; call rule not given here
# DNMT1 confirm: confirmation of human DNMT1 inhibitors. shares compounds with DNMT1 inh. DNMT1 molecular beacon HinP1I cleavage, fluorescence. inhibition, % at 10 µM. hit rate 8% among 2,300. AID 602385;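 active = average inhibition of at least 30% in the single-concentration confirmation test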
# DNMT1 interf: shows spectral interference in the DNMT1 beacon assay; hit rate 1% among 2,300; AID 602387; shares compounds with DNMT1 inh; activation (fluorescence interference), % at 10 µM; DNMT1 molecular beacon spectral interference counterscreen, fluorescence 485/520;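 active = activation of at least 30% at 10 µM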;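 also: DNMT1 catalytic domain with a HinP1I cleavage step and a FAM/dabcyl DNA beacon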
# * hit, by the source's call; . = no result shown. Hits are enriched below; roughly 2.3% of the tested compounds scored in any of these assays.
SMILES,DNMT1 inh,SUMO1-SIM PPI,Scp-1 inhibitor,LMPTP block,STEP block,NadD inh,DNMT1 confirm,DNMT1 interf,others
NS(=O)(=O)c1ccc(NC(=O)COC(=O)c2ccc([N+](=O)[O-])s2)cc1,70*,10,-4,0,-2,1,70*,-2,DNMT1 interf DR=>99
CC1(OC(=O)C2CCCC2)C(=O)C=C2C=C(c3ccsc3)N(Cc3ccco3)C=C2C1=O (configuration not stated),62*,-3,7,5,1,20,-1,-1,
Cc1cccc(NC(=S)NC(=O)c2cc(-c3ccccc3)nc3ccccc23)c1,-4,3,8,1,3,24,.,.,
O=C(NC1CCC(CC2CCC(NC(=O)C(Cl)Cl)CC2)CC1)C(Cl)Cl (configuration not stated),63*,-7,-5,8,4,9,1,-2,
O=C1NN(c2ccc(Cl)cc2)C(=O)/C1=C\c1ccc(-c2cccc(C(=O)O)c2)o1,95*,40*,94*,82*,97*,10,34*,2,DNMT1 interf DR=>99
COC(=O)c1ccc(NC(=O)CCN2CCOCC2)cc1,92*,-4,-1,-1,1,-3,2,3,
COc1ccc2oc(C(=O)Nc3ccc(N4CCOCC4)cc3)c(C)c2c1,51*,2,15,2,2,13,21,2,
CCCSc1ccc(C(=O)Nc2ccc(Cl)cc2)cn1,4,3,5,-2,1,4,.,.,
O=C(CSCc1ccccc1Br)NC1CC1,81*,1,-5,-1,2,9,0,1,
COC(=O)c1ccccc1NC(=O)CCS(=O)(=O)c1ccc(Br)cc1,90*,32,80*,4,22,-7,95*,6,DNMT1 interf DR=>99
CCOC(=O)C1Nc2ccc(C)cc2C2C=CCC12 (configuration not stated),-17,-18,9,1,0,0,.,.,
NC(=O)c1ccc(NC(=O)COC(=O)c2ccc3c(c2)OCO3)cc1,3,2,3,-1,-1,-1,.,.,
CC(Sc1nc2ccc(C(=O)c3ccccc3)cc2[nH]1)C(=O)O (configuration not stated),81*,7,-2,-1,-4,-3,-1,1,
S=C(Nc1ccc(Oc2ccccc2)cc1)NC1CCCCCC1,-3,1,-5,2,-1,4,.,.,
COc1ccc(OC)c(-n2c(SCC(=O)Nc3cccc(S(N)(=O)=O)c3)nc3ccccc3c2=O)c1,67*,3,-4,1,13,18,2,2,
O=C(Cc1nnc(NC(=O)Nc2ccc(Cl)cc2)s1)NCc1ccccc1,48,1,0,-1,0,7,1,4,
O=C(NCc1ccc2c(c1)OCO2)c1cc2ncc(Br)cn2n1,71*,2,72*,52*,0,18,4,0,
O=C1/C(=C/c2ccco2)Oc2c1ccc(O)c2CN1CCCCC1,79*,0,14,16,1,13,15,11,
O=C(NNC(=O)c1ccc(NC(=O)c2ccccc2)cc1)c1ccc(F)cc1,22,22,39,48,25,3,.,.,
COCCn1c(=N)c(C(=O)NCc2ccco2)cc2c(=O)n3ccccc3nc21,3,-7,-5,2,0,0,.,.,
NS(=O)(=O)c1cccc(NC(=O)CSc2nnc(C3CC3)n2-c2ccccc2)c1,3,6,-1,-1,2,-2,.,.,
O=C(Nc1ccc(F)cc1)Nc1nnc(-c2ccncc2)s1,2,3,-6,22,0,5,.,.,
Nc1nc(SCc2ccccc2Cl)c2ncn(C3OC(CO)C(O)C3O)c2n1 (configuration not stated),2,4,-5,-3,0,-6,.,.,
CCN(CC)c1ccc(/C=N/NC(=O)c2ccc([N+](=O)[O-])cc2)cc1,12,-11,-1,1,1,1,.,.,
Clc1ccc(OCc2nn3c(-c4ccccc4)nnc3s2)c(Cl)c1,59*,1,-3,29,5,6,3,3,
SMILES,DNMT1 inh,SUMO1-SIM PPI,Scp-1 inhibitor,LMPTP block,STEP block,NadD inh,DNMT1 confirm,DNMT1 interf,others
Cc1cc2cc(CNC(=O)C(C)Oc3ccccc3)ccc2n1C (configuration not stated),-7,-22,-16,4,0,2,.,.,
Cc1ccc(N=Cc2c(O)[nH]c3ccccc23)c([N+](=O)[O-])c1,59*,-19,-4,10,1,4,2,2,
CC1(C)C2CC[C@]3(C)C(CC=C4[C@@H]5C[C@](C)(CO)CC[C@]5(C(=O)O)CC[C@]43C)[C@@]2(C)CC[C@@H]1O (some centres not stated),1,7,1,-1,0,0,.,.,
O=C(COC(=O)c1ccc2c(c1Cl)C(=O)c1ccccc1C2=O)NC1CC1,3,-2,10,2,4,5,.,.,
COc1ccccc1CNC(=O)CN1C(=O)NC2(CCCCCC2)C1=O,0,12,-12,-1,1,-3,.,.,
O=c1oc2c3c4c(cc2s1)CCCN4CCC3,85*,9,3,67*,3,26,-3,-2,
O=c1[nH]c2ccc(Br)cc2c(=O)o1,8,-3,.,0,2,-5,.,.,
CCOC(=O)c1c(C)[nH]c(C)c1C(=O)COC(=O)/C=C/c1ccc(Cl)cc1,-3,-6,-14,2,1,-7,.,.,
O=C(NCc1cccnc1)c1cc(C2CCCN(C(=O)c3cccc(O)c3)C2)on1 (configuration not stated),1,3,.,-1,-3,0,.,.,
O=C(COc1cccc(Br)c1)NN=C1c2ccccc2-c2ccccc21,54*,-5,-34,2,0,-1,0,-5,
CCc1cc2c(=O)c(-c3cnn(-c4ccccc4)c3)c(C)oc2cc1OCC(=O)Nc1cccc(C)c1,61*,0,-7,0,2,19,2,-4,
Cc1cccn2c(=O)c3cc(C(=O)NCCc4ccccc4)c(=N)n(Cc4ccco4)c3nc12,4,-8,2,42,3,9,.,.,
C=CCSC1=N/C(=C\c2cc(OC)c3c(c2)OCO3)C(=O)S1,74*,3,-6,10,-2,5,17,9,
CC1(C)CCCN(C(=O)c2coc(=O)c(Br)c2)C1,87*,3,96*,54*,97*,2,103*,-4,DNMT1 interf DR=>99
